Molecules are shown by their SMILES.

From ChEMBL document CHEMBL1124478, “Cardiotonic agents. 5. Fragments from the heterocycle-phenyl-imidazole pharmacophore” (J Med Chem, 1989) come the findings set out here.

The species entered for assay [1] is Mustela putorius furo. The assay is described as follows: Increase in contractile force (CF) of ferret papillary muscle; NR = not reached at 100 uM. The format is functional. The settings on record: Muscle tissue. In short, it runs like this: (§1)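 Isolated ferret papillary muscle in vitro. Value is the drug concentration (μM) giving a 20% rise in contractile force, the mean of at least two determinations, with ranges within ±10%. NR means that level was not reached at 100 μM. Responses were also tested with 1 μM propranolol and, for some compounds, 10 μM cimetidine.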

Assay [2] deals with cAMP phosphodiesterase (Canis familiaris). The assay is described as follows: Inhibition of crude canine cardiac c-AMP phosphodiesterase at 100 uM. The settings on record: Canis lupus familiaris.
For assay [3], the species on record is Mustela putorius furo. The assay is described as follows: 20% increase in contractile force (CF) of ferret papillary muscle. The assay is classed as functional, Muscle tissue. The essentials:
as §1

The nature of assay [4]: Inhibition of crude canine cardiac c-AMP phosphodiesterase. Also on record: species or system Canis lupus familiaris. The essentials: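 Crude cAMP phosphodiesterase came from canine cardiac tissue homogenates. IC50 (μM) is the mean of at least three determinations, with ranges within ±10%. Where 50% inhibition was not reached at 100 μM, the percent inhibition at 100 μM drug was recorded instead.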

For orientation: inhibition means the percentage by which the read-out fell short of the control. A high value points to a strong effect. `CCc1[nH]c(O)nc1C(=O)NCCCn1ccnc1`: the C20 result in assay [1] is listed as “Not reached”. The inhibition in assay [2] was found to be 5%. The compound `CC(=O)c1ccc(-n2ccnc2C)cc1` yielded a C20 in assay [3] of 25 µM. In assay [2], this compound had an inhibition of 15%.

In assay [3], `CCc1[nH]c(O)nc1C(=O)NCCc1c[nH]cn1` yielded a C20 of 10 µM. Besides, the inhibition in assay [2] was 25%. In the case of `CCc1[nH]c(O)nc1C(=O)OC`, the C20 result in assay [1] was “Not reached”. Further, the inhibition in assay [2] came to 10%. The IC50 is the concentration that gives 50% inhibition. Lower therefore signals greater potency. In assay [3], `Cc1nc(O)c(C#N)c(NCCc2c[nH]cn2)n1` came in with a C20 of 0.2 µM. This compound also displayed a 50% inhibitory concentration (IC50) in assay [4] of 4 µM. The corresponding values for `O=C1CCc2cc(-n3ccnc3)ccc2N1` are 1.6 µM and 71 µM. For `CCc1[nH]c(O)nc1C(=O)c1ccc(-n2ccnc2)cc1`, in that order: 0.05 µM and 2 µM. For `CCc1[nH]c(O)nc1C(=O)c1ccccc1`, in that order: 2 µM and 54 µM. In assay [3], `COc1ccc(C(=O)N2CCN(c3ccc4c(c3)CCC(=O)N4)CC2)cc1OC` [VESNARINONE] showed a C20 of 2.3 µM. This compound also came in with an IC50 in assay [4] of 32 µM. In assay [3], `CCc1[nH]c(O)nc1C(=O)c1ccc(-n2ccnc2C)cc1` gave a C20 of 0.7 µM. Regarding `Cc1nc(=O)c(C#N)c(NCc2cccnc2)[nH]1` [PELRINONE], in assay [3], the C20 amounted to 0.2 µM. Besides, the IC50 in assay [4] is 4 µM.
